Source: PubChem
PPC-1+TRAIL kill: compounds killing PPC-1 cancer cells with TRAIL present (potentiator screen, no TRAIL-free arm); cell killing (% activity), % at 4 µM or 5 µM; PPC-1 cells + TRAIL, ATPLite viability luminescence; 0.41% of 220,000 active;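 active means cell killing above 50% in the first pass at 4 µM, then a duplicate retest at 5 µM averaging 50% or more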
TRAIL sens C8: caspase-8 TRAIL sensitization. NB7+C8 cells + TRAIL, ATPlite viability luminescence. inhibition (viability loss, TRAIL sensitization), % at 10 µM. 1% of 360,000 active;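 active means compounds causing at least 50% loss of cell viability in the single-dose screen, relative to plate controls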
STAT3 activator: activators of IL-6 induced STAT3 signaling; U3A cells, IL-6 STAT3-luciferase reporter, luminescence; 100% = signal with IL-6 EC80 alone; activation (% of control), % at 5.6 µM; 0.91% of 190,000 active; AID 871;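 active means activation above the screen-wide mean of compound activation plus 3 SD, cut at about 130% in these data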
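Test system: human U3A cells carrying STAT3-luciferase construct; control set: IL-6-only wells as 100% reference; timing: compound pre-incubation 1 h before IL-6, then 6 h stimulation at 37 °C; also added: IL-6 stimulus at 33 ng/mL final; evaluation: % activation versus median of IL-6-stimulated wells; detection: reporter luminescence signal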
STAT1 inh-1: STAT1 signaling inhibition. NIH 3T3 STAT1-luciferase reporter, IFN-gamma, luminescence. inhibition, % at 5.5 µM. AID 920. 0.35% of 200,000 active;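 active means inhibition above a set limit, the mean inhibition across all tested compounds plus 3 SD, cut at about 34% in these data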
STAT3 inh: inhibitors of IL-6 induced STAT3 signaling; U3A cells, IL-6 STAT3-luciferase reporter, luminescence; host cell line lacks STAT1; inhibition, % at 5.5 µM; 0.89% of 190,000 active;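 active means inhibition above the mean inhibition across all screened compounds plus 3 SD, cut at about 44% in these data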
STAT1 inh-2: STAT1 inhibition, confirmation assay; inhibition, % at 5.5 µM; NIH 3T3 STAT1-luciferase reporter, IFN-gamma, luminescence; AID 1263; shares compounds with STAT1 inh-1; 55% of 200 active;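 active means triplicate mean inhibition exceeding the hit cutoff computed for the primary STAT1 screen, cut at about 35% in these data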
NFkB inh STAT1ct: counter-screen for STAT1 inhibitors: NF-kappaB inhibition. 30% of 200 active. shares compounds with STAT1 inh-1. inhibition, % at 5.7 µM. HEK293T NF-kB luciferase reporter, TNF-alpha induced, luminescence;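 active means inhibition above the mean of solvent-only control wells plus 3 SD of those wells, cut at about 15% in these data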
STAT3 inh 2: STAT3 inhibition in STAT1 inhibitor counter-screen | shares compounds with STAT1 inh-1 | U3A cells, IL-6 STAT3 luciferase reporter, luminescence; cells lacking STAT1 | inhibition, % at 5.7 µM | 20% of 200 active | AID 1310;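 active means inhibition above the mean of solvent-only control wells plus 3 SD, set per campaign, cut at about 25% in these data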
PPC1 cytotox: kills PPC-1 cells; 50% of 1,200 active; shares compounds with PPC-1+TRAIL kill; cytotoxicity, % at 5 µM; AID 1447; PPC-1 viability, ATPlite luminescence, overnight;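 active means reconfirmed compounds whose average cytotoxicity reaches 50% or more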
Each line names hits and unclear results; the compound was inactive in the other large screens (follow-up assays come after a bar, where shown). In the library only some 1.8% were active in any assay of this set; here they are far more common.

CC(=O)N1CCC(c2c[nH]c3ccccc23)CC1	none (no result: STAT3 activator, STAT1 inh-1, STAT3 inh)
COc1ccc(N2CCN(Cc3nc4cc(Cl)ccc4c(=O)[nH]3)CC2)cc1	none | PPC1 cytotox inactive
COc1cccc2c1C1COC3C4CC(C(=O)O)C(C(C2)N13)N4C (stereo not given)	none (no result: PPC-1+TRAIL kill, STAT3 activator, STAT1 inh-1, STAT3 inh)
O=C(NCc1cccs1)c1cc(-c2ccc(O)cc2)on1	none (no result: STAT3 activator, STAT1 inh-1, STAT3 inh)
CS(=O)(=O)c1ccc(C(=O)NNC(=O)c2ccccc2-n2cccc2)cc1	none (no result: PPC-1+TRAIL kill, STAT3 activator, STAT1 inh-1, STAT3 inh)
Cc1c(Cl)ccc2c(C(=O)O)cc(-c3ccccc3)nc12	none (no result: STAT3 activator, STAT1 inh-1, STAT3 inh) | PPC1 cytotox inactive
COc1cc(OC)c(C(=O)O/N=C(\N)c2ccccc2)cc1OC	none (no result: PPC-1+TRAIL kill, STAT3 activator, STAT1 inh-1, STAT3 inh)
Cc1ccc(NCc2ccccc2O)c(C)c1	none | PPC1 cytotox inactive
Cc1ccc(C(=O)Nc2cnc3ccccc3c2)cc1	PPC-1+TRAIL kill 70, TRAIL sens C8 78, STAT1 inh-1 91, STAT3 inh 110 | PPC1 cytotox 67
CCN(CC)CCn1nc2c3c(cccc3c1=O)-c1ccccc1-2	STAT3 activator 135 | PPC1 cytotox inactive
Cc1ccc(C(=O)Nc2ccc3c(c2)CCC3)cc1	PPC-1+TRAIL kill 52, TRAIL sens C8 79, STAT1 inh-1 64, STAT3 inh 88 | PPC1 cytotox 53
COc1ccc(N/C=C\C(=O)c2ccc3c(c2)OCO3)cc1	PPC-1+TRAIL kill 68, TRAIL sens C8 69 | PPC1 cytotox 59
CCC(=O)Nc1sc2c(c1C(N)=O)CCN(C(C)=O)C2	none (no result: PPC-1+TRAIL kill)
COCCN(C(=O)CSc1nnc(-c2cccc(Cl)c2)n1N)c1c(N)n(CC(C)C)c(=O)[nH]c1=O	none (no result: PPC-1+TRAIL kill, STAT3 activator, STAT1 inh-1, STAT3 inh)
CC(=O)c1nccs1	none (no result: PPC-1+TRAIL kill, STAT3 activator, STAT1 inh-1, STAT3 inh)
O=C(CSc1nc2[nH]ncc2c(=O)[nH]1)c1ccccc1	none
CCN(CC)C(=O)CN(c1cc2c(cc1OC)oc1ccccc12)S(=O)(=O)c1ccccc1	none | PPC1 cytotox inactive
O=C(/C=C\Nc1ccc2c(c1)OCO2)c1ccccn1	PPC-1+TRAIL kill 92, TRAIL sens C8 87, STAT1 inh-1 87, STAT3 inh 103 | PPC1 cytotox 92
O=C(/C=C/NNC(=O)c1ccccc1O)c1ccccc1	none (no result: PPC-1+TRAIL kill, STAT3 activator, STAT1 inh-1, STAT3 inh)
Cc1ccc(-c2nc(-c3ccccc3)no2)c(Cl)c1	PPC-1+TRAIL kill 81, TRAIL sens C8 87, STAT1 inh-1 69, STAT3 inh 101 | PPC1 cytotox 77
COCCNC(=O)CSc1ccccc1C(=O)NC1CCSc2ccccc21 (stereo not given)	none (no result: PPC-1+TRAIL kill, STAT3 activator, STAT1 inh-1, STAT3 inh)
O=c1[nH]c(Cc2ccccc2)nc2c1oc1ccccc12	none
O=C(O)C1=C[C@@H](O)[C@@H](O)[C@H](O)C1	none (no result: PPC-1+TRAIL kill, STAT3 activator, STAT1 inh-1, STAT3 inh)
Cc1ccc(-c2cc(C(=O)NCc3cccs3)no2)cc1	none | PPC1 cytotox inactive
Cn1c(N)c(N=O)c(=O)n(C)c1=S	none (no result: PPC-1+TRAIL kill, STAT3 activator, STAT1 inh-1, STAT3 inh)
Cc1ccc(-c2cc3nc(C)cc(NCc4ccco4)n3n2)cc1	TRAIL sens C8 63 | PPC1 cytotox inactive
O=C(COC(=O)c1ccc(O)cc1)Nc1ccccc1	none (no result: PPC-1+TRAIL kill, STAT3 activator, STAT1 inh-1, STAT3 inh)
Cc1ccc([C@H]2C[C@H](n3cc(-c4ccc(F)cc4)nn3)[C@@H](O)CN2C(=O)C2CCCCC2)cc1	none (no result: PPC-1+TRAIL kill, STAT3 activator, STAT1 inh-1, STAT3 inh)
Cc1ccc(C(=O)Nc2cc3ccccc3oc2=O)cc1	PPC-1+TRAIL kill 72, TRAIL sens C8 82, STAT1 inh-1 94, STAT3 inh 106 | PPC1 cytotox 72
CC1CCc2c(sc(NC(=O)/C=C/c3cccs3)c2C(=O)O)C1 (stereo not given)	none (no result: PPC-1+TRAIL kill, STAT3 activator, STAT1 inh-1, STAT3 inh)
O=C(N/N=C/c1cc(O)ccc1[N+](=O)[O-])c1ccc2c(c1)OCCO2	PPC-1+TRAIL kill 80, TRAIL sens C8 89 (no result: STAT3 activator, STAT1 inh-1, STAT3 inh) | PPC1 cytotox 83
Cc1ccc2nc(NC(=O)c3ccco3)sc2c1	PPC-1+TRAIL kill 70, TRAIL sens C8 78, STAT1 inh-1 59, STAT3 inh 94 | PPC1 cytotox 64
O=C(O)CSc1nnc(NC(=O)c2ccc3c(c2)OCO3)s1	PPC-1+TRAIL kill 66, TRAIL sens C8 74, STAT1 inh-1 38 | STAT1 inh-2 inactive | NFkB inh STAT1ct 20 | STAT3 inh 2 inactive | PPC1 cytotox 67
CC(C)CCNC(=O)c1ccc(-c2ccccc2)cc1	none (no result: TRAIL sens C8)
